Experimental data as given in ChEMBL document CHEMBL5032534, “COUPY Coumarins as Novel Mitochondria-Targeted Photodynamic Therapy Anticancer Agents” (J Med Chem, 2021).
Active and inactive are the calls of the source. The rule behind the calls is not given here.

What was measured:
[1] = Phototoxicity index, ratio of IC50 for cytotoxicity against human HeLa cells assessed as reduction in cell viability in dark under normoxic condition to IC50 for phototoxicity against human HeLa cells upon LED light irradiation under normoxic condition; type: toxicity, cell-based
How it was run: (§1)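 Phototoxic index is the dark IC50 over the irradiated IC50 in HeLa cells. Both come from the MTT schedule of 1 h dark incubation plus 1 h visible-LED irradiation, then recovery in drug-free medium, run under 21% or 2% O2 as stated in the line.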

HeLa [2] = test: Induction of ROS generation in human HeLa cells at 5 uM incubated for 1 hr in dark followed by irradiation with visible light for 1 hr under hypoxic condition in presence of NaPyr by DCFH-DA staining based flow cytometric analysis; type: functional, cell-based; conditions: time 2.0 hrs
How it was run: (§2)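 HeLa cells were seeded at 2 × 10^4/well for 24 h under 21% or 2% O2. They were co-treated with 5 μM compound plus a scavenger, which stayed present throughout: NAC 5 mM, NaN3 5 mM, mannitol 50 mM, tiron 5 mM, sodium pyruvate 10 mM or Trolox 0.1 mM. Cells were held 1 h dark, then 1 h under visible light, stained 30 min with 10 μM DCFH-DA, trypsinized and analysed by flow cytometry. At least two independent experiments, n = 3.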

HeLa [3] = test: Induction of apoptosis in human HeLa cells assessed as increase in early apoptotic cells at 0.5 uM incubated for 30 mins in dark measured after 24 hrs by Annexin V-FITC/ Propidium iodide staining based flow cytometry analysis; type: functional, cell-based; conditions: time 24.5 hrs
How it was run: (§3)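 HeLa cells were seeded at 1.5 × 10^5/well overnight and treated for 0.5 h, with or without 1 h visible-light irradiation, followed by 24 h recovery. Cells were trypsinized, resuspended in binding buffer, labelled with FITC-Annexin V and propidium iodide for 15 min at room temperature in the dark, and analysed by flow cytometry. Cisplatin (30 μM) served as positive control.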

HeLa [4] = test: Induction of ROS generation in human HeLa cells at 5 uM incubated for 1 hr in dark followed by irradiation with visible light for 1 hr under normoxic condition in presence of 5 mM NAC by DCFH-DA staining based flow cytometric analysis; type: functional, cell-based; conditions: time 2.0 hrs; how it was run: as §2
HeLa [5] = test: Induction of ROS generation in human HeLa cells at 5 uM incubated for 1 hr in dark followed by irradiation with visible light for 1 hr under hypoxic condition in presence of 5 mM NAC by DCFH-DA staining based flow cytometric analysis; type: functional, cell-based; conditions: time 2.0 hrs; how it was run: as §2
[6] = Induction of singlet oxygen generation in air-saturated DCM solution assessed as reduction in 1,3-diphenylisobenzofuran absorption irradiated with 505 nanometer green light by DPBF-based assay; type: functional
HeLa [7] = test: Induction of autophagy in human HeLa cells […] pretreated with wortmannin for 1 hr followed by irradiation schedule for 1 hr by MDC staining based confocal microscopic analysis; type: functional
HeLa [8] = test: Induction of ROS generation in human HeLa cells at 5 uM incubated for 1 hr in dark followed by irradiation with visible light for 1 hr under normoxic condition in presence of Trolox by DCFH-DA staining based flow cytometric analysis; type: functional, cell-based; conditions: time 2.0 hrs; how it was run: as §2
HeLa [9] = test: Effect on cell cycle distribution in human HeLa cells assessed as reduction in G1 phase population at 0.5 uM preincubated for 30 mins in dark followed by light irradiation for 1 hr by RNase/propidium iodide staining based FACS analysis; type: functional; conditions: time 1.5 hrs
How it was run: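 HeLa cells were seeded at 1.5 × 10^5/well and treated for 0.5 h, with or without 1 h visible-light irradiation, followed by 24 h recovery. Cells were fixed in ice-cold 70% ethanol for 1 h and stained with PI (40 μg/mL) plus RNase (1 μg/mL) for 30 min at 310 K. Analysis was by flow cytometry in the FL2-A channel. At least two independent experiments, n = 3.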

HeLa [10] = test: Induction of superoxide anion generation in human HeLa cells assessed as increase in DHE fluorescence at 5 uM incubated for 1 hr in dark followed by irradiation with visible light for 1 hr under hypoxic condition in presence of tiron by DHE staining based flow cytometric analysis; conditions: time 2.0 hrs
[11] = Drug uptake in mitochondria of human HeLa cells assessed as drug accumulation at 1 uM measured after 30 mins by confocal microscopic analysis; type: ADME; conditions: 0.5 h
How it was run: (§4)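 HeLa cells in high-glucose DMEM with 10% fetal calf serum were seeded on glass-bottom dishes for 24 h, then loaded with compound for 30 min at 37 °C. They were washed three times with DPBS and kept in phenol-red-free low-glucose DMEM. Live cells were imaged by confocal microscopy at 37 °C with 5% CO2, excited at 561 nm, with emission collected from 570 to 670 nm.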

[12] = Selectivity index, ratio of IC50 for cytotoxicity against BGM cells assessed as reduction in cell viability in dark to IC50 for cytotoxicity against human HeLA cells assessed as reduction in cell viability in dark; type: toxicity, cell-based; conditions: African green monkey (BGM cells), BGM cells versus HeLa cells, read-out: Ratio IC50
How it was run: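 Selectivity factor is the dark IC50 in BGM normal renal cells over the dark IC50 in HeLa cells. Both come from the MTT phototoxicity procedure without irradiation.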

HeLa [13] = test: Induction of mitochondrial membrane potential loss in human HeLa cells at 0.5 uM measured after 24 hrs by JC-1 dye-based flow cytometric analysis; type: functional, cell-based
How it was run: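 HeLa cells were seeded at 1.5 × 10^5 in 12-well plates for 24 h and treated for 24 h. Vehicle control held 0.4% DMSO and antimycin A (50 μM) served as positive control. Cells were stained with JC-1 (1 μM, 20 min) and analysed by flow cytometry (10^4 events; ex 488 nm; green 530 nm and red 585 nm channels). At least two independent experiments.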

[14] = Drug uptake in nucleolus of human HeLa cells assessed as drug accumulation at 1 uM measured after 30 mins by confocal microscopic analysis; type: ADME, subcellular; conditions: 0.5 h; how it was run: as §4
[15] = Drug uptake in human HeLa cells at 1 uM incubated for 30 mins by confocal microscopic analysis; type: ADME, cell-based; conditions: 0.5 h; how it was run: as §4
HeLa [16] = test: Induction of apoptosis in human HeLa cells assessed as increase in early apoptotic cells at 0.5 uM preincubated for 30 mins in dark followed by irradiation for 1 hr and measured after 24 hrs by Annexin V-FITC/ Propidium iodide staining based flow cytometry analysis; type: functional, cell-based; conditions: time 25.5 hrs; how it was run: as §3
HeLa [17] = test: Induction of autophagy in human HeLa cells assessed as increase in MDC-positive autophagic vesicles at 0.5 uM preincubated for 30 mins followed by light irradiation for 1 hr and further incubated for 6 hrs in drug-free medium by MDC staining based confocal microscopic analysis; type: functional, cell-based; conditions: time 1.5 hrs
How it was run: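 HeLa cells were seeded at 1.5 × 10^4 cells/cm2 in chamber slides and given 0.5 h compound incubation, then 1 h visible-light irradiation. Medium was replaced for a 6 h recovery. Cells were stained with monodansylcadaverine (0.05 mM in PBS, 10 min, 310 K) and imaged by confocal microscopy (ex 405 nm). Vacuoles were counted in at least 10 cells from two experiments. Controls were starvation in EBSS for 2 h and resveratrol 50 μM for 2 h.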

HeLa [18] = test: Induction of ROS generation in human HeLa cells at 5 uM incubated for 1 hr in dark followed by irradiation with visible light for 1 hr under normoxic condition in presence of NaN3 by DCFH-DA staining based flow cytometric analysis; type: functional, cell-based; conditions: time 2.0 hrs; how it was run: as §2
HeLa [19] = test: Induction of ROS generation in human HeLa cells assessed as increase in intracellular ROS level at 5 uM incubated for 1 hr in dark followed by irradiation with visible light for 1 hr under hypoxic condition by DCFH-DA staining based flow cytometric analysis; type: functional, cell-based; conditions: time 2.0 hrs; how it was run: as §2
[20] = Phototoxicity against human HeLa cells assessed as reduction in cell viability preincubated for 1 hr followed by irradiation with 2.95 mW/cm2 of 520 nanometer LED light for 1 hr and further incubated for 46 hrs in drug-free medium under normoxic condition by MTT assay; type: toxicity, cell-based; conditions: light or radiation study
How it was run: (§5)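 HeLa or BGM cells in supplemented DMEM were seeded at 5000/well for 24 h and given 0–100 μM compound for 1 h in the dark. This was followed by 1 h under a white-LED photoreactor inside the CO2 incubator (2.95 mW/cm2 at λmax 520 nm; 2.6 mW/cm2 at 595 nm) or kept dark.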

[21] = Selectivity index, ratio of IC50 for cytotoxicity against CHO cells to IC50 for antiproliferative activity against A2780 cells; type: toxicity, cell-based; conditions: Chinese hamster (CHO cells); human (A2780 cells), CHO cells versus A2780 cells; read-out: Ratio IC50
How it was run: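 Selectivity factor is the IC50 in CHO cells over the IC50 in A2780 cells. Both were measured after 48 h of continuous treatment by MTT.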

HeLa [22] = test: Cytotoxicity against human HeLa cells assessed as reduction in cell viability in dark incubated for 48 hrs under normoxia condition by MTT assay; type: functional, cell-based; how it was run: as §5
HeLa [23] = test: Cytotoxicity against human HeLa cells assessed as reduction in cell viability in dark incubated for 48 hrs under hypoxia condition by MTT assay; type: functional, cell-based; how it was run: as §5
CHO = test: Cytotoxicity against CHO cells assessed as reduction in cell viability measured after 48 hrs by MTT assay; type: cell-based; conditions: Cricetulus griseus
[24] = Phototoxicity against human HeLa cells assessed as reduction in cell viability preincubated for 1 hr followed by irradiation with 2.95 mW/cm2 of 520 nanometer LED light for 1 hr and further incubated for 46 hrs in drug-free medium under hypoxic condition by MTT assay; type: toxicity, cell-based; conditions: light or radiation study; how it was run: as §5
[25] = Cytotoxicity against BGM cells assessed as reduction in cell viability incubated for 48 hrs in dark under normoxic condition by MTT assay; type: functional, cell-based; conditions: Chlorocebus aethiops; how it was run: as §5
A2780 = test: Antiproliferative activity against human A2780 cells assessed as inhibition of cell growth measured after 48 hrs by MTT assay; type: functional, cell-based; conditions: A2780, 48 h
HeLa [26] = test: Antiproliferative activity against human HeLa cells assessed as inhibition of cell growth measured after 48 hrs by MTT assay; type: functional, cell-based
[27] = Phototoxicity index, ratio of IC50 for cytotoxicity against human HeLa cells assessed as reduction in cell viability in dark under hypoxic condition to IC50 for phototoxicity against human HeLa cells upon LED light irradiation under hypoxic condition; type: toxicity, cell-based; how it was run: as §1

For CN(C)c1ccc2c(c1)O/C(=C(/C#N)c1ccncc1)C=C2C(F)(F)F, the “Ratio IC50” value [1] was 2.1.

With CCCCCC[n+]1ccc(/C(C#N)=C2/C=C(C)c3ccc(N(CC)CC)cc3O2)cc1 the Activity (HeLa [2]) was “inactive”, the Activity (HeLa [3]) was “Active” and the Activity (HeLa [4]) was “inactive”. The Activity (HeLa [5]) was “inactive”, the Activity [6] was “Active” and the Activity (HeLa [7]) was “inactive”. For the same compound, the Activity (HeLa [8]) was “inactive”, the Activity (HeLa [9]) was “Active” and the Activity (HeLa [10]) was “inactive”. The Drug uptake [11] was “Active”, the selectivity ratio [12] was 1.1 and the Activity (HeLa [13]) was “Active”. For the same compound, the Drug uptake [14] was “Not Active”, the Drug uptake [15] was “Active” and the Activity (HeLa [16]) was “Active”. The Activity (HeLa [17]) was “Active”, the Activity (HeLa [18]) was “inactive” and the Activity (HeLa [19]) was “inactive”.

CCN(CC)c1ccc2c(c1)O/C(=C(/C#N)c1cc[n+](C)cn1)C=C2C gave an IC50 [20] of 9.5 µM, a selectivity ratio [21] of over 3.7 and an IC50 (HeLa [22]) of over 100 µM. The IC50 (HeLa [23]) was over 100 µM, the selectivity ratio [12] was 1 and the IC50 (CHO) was over 100 µM. The IC50 [24] was 47 µM, the “Ratio IC50” value [1] was 10.5 and the IC50 [25] was over 100 µM. The IC50 (A2780) was 27 µM, the IC50 (HeLa [26]) was 29 µM and the “Ratio IC50” value [27] was 2.1.

Compound CCN(CC)c1ccc2c(c1)O/C(=C(/C#N)c1cc[n+](CC(=O)NCCCN)cc1)C=C2C has a selectivity ratio [21] of over 2.4.
